Source: ChEMBL document CHEMBL2331284, “Synthesis and biological evaluation of 1,3,4-thiadiazole analogues as novel AChE and BuChE inhibitors” (Eur J Med Chem, 2013)
Activity calls are given as the source filed them. No cut-off for these calls is given here.

How the values were obtained:
[1] = Selectivity ratio of IC50 for equine serum BChE to IC50 for electric eel AChE
Summary of the method: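 Modified Ellman assay for both enzymes: electric eel AChE with ATCh, or equine serum BuChE with BTCh; DTNB; 0.1 M potassium phosphate pH 8. Compound preincubated 10 min before substrate, absorbance rise at 412 nm at 1-min intervals, 37 °C. Seven concentrations (10⁻³–10⁻⁹ M) run in triplicate. IC50 from log dose–response; ratio = IC50(BuChE)/IC50(AChE).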

Cholinesterase = Cholinesterase (Equus caballus, UniProt P81908); assay: Inhibition of equine serum BChE using butyrylthiocholine iodide as substrate after 10 mins by Ellman method
Chain of Cholinesterase (P81908 whole entry): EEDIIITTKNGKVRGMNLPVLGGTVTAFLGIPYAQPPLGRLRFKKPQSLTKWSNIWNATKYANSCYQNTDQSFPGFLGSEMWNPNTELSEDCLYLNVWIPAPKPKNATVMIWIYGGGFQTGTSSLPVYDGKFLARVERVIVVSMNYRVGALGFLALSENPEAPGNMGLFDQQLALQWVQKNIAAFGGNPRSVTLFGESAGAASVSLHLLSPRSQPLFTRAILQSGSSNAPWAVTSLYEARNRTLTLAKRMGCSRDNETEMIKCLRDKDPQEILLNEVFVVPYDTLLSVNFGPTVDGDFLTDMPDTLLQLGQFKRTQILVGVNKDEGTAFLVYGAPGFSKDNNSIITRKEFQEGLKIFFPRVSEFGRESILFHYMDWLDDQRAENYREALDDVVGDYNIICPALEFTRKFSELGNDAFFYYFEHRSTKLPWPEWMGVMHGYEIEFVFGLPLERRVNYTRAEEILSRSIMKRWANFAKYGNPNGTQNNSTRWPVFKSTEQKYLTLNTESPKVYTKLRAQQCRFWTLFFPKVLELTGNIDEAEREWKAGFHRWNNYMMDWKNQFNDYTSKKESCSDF

Acetylcholinesterase = Acetylcholinesterase (Electrophorus electricus, UniProt O42275); assay: Inhibition of electric eel AChE using […] as substrate after 10 mins by Ellman method
Chain of Acetylcholinesterase (O42275 whole entry): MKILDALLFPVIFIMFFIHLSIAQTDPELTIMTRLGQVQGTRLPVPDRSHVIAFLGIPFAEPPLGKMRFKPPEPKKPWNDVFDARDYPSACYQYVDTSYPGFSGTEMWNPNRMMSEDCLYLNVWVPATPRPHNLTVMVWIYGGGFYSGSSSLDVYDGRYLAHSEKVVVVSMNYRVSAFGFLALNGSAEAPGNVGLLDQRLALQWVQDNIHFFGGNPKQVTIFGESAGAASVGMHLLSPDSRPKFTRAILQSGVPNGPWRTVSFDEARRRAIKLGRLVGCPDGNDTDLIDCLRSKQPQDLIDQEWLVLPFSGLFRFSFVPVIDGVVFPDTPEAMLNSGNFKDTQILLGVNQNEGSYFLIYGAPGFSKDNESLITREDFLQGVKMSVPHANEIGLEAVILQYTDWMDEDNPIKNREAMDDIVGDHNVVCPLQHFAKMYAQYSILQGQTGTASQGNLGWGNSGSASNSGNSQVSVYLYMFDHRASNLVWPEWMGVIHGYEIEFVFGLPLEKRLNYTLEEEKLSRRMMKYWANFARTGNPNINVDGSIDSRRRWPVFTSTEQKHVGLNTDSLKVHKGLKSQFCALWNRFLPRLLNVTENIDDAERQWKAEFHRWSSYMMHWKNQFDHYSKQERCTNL

[2] = target: Acetylcholinesterase (Electrophorus electricus) (UniProt O42275); assay: Non-competitive inhibition of electric eel AChE using acetylcholine iodide as substrate at 0.10 to 0.14 uM by Lineweaver-Burk method
Chain of Acetylcholinesterase (Electrophorus electricus) (O42275 24-633 limits assumed): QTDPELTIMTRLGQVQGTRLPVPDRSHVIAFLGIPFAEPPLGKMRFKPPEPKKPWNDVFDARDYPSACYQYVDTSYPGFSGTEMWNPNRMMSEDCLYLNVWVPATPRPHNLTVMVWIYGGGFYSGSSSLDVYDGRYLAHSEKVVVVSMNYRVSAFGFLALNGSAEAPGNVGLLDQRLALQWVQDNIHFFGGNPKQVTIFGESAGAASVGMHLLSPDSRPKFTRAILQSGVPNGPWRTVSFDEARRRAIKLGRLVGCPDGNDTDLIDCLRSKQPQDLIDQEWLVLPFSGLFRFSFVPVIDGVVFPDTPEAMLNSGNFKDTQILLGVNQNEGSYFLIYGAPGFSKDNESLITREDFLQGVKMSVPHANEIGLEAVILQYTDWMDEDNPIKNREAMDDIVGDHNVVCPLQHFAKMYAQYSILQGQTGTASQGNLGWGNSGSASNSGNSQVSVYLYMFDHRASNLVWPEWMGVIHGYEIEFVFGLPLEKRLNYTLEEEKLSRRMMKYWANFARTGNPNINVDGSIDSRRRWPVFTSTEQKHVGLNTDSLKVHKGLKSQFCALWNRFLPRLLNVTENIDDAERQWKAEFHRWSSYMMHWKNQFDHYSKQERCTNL

[3] = target: Acetylcholinesterase (Electrophorus electricus) (UniProt O42275); conditions: at 0.12 to 0.17 µM

Compound	Ratio IC50 [1]	IC50 (Cholinesterase) [µM]	IC50 (Acetylcholinesterase) [µM]	inhibition [2]	inhibition [3]
Oc1ccc(-c2nnc(-c3ccccc3F)s2)c(O)c1	> 467	> 500	1.07		
Oc1ccc(-c2nnc(-c3ccc(C(F)(F)F)cc3)s2)c(O)c1	294	26.5	0.09	Active	
COc1ccc(OC)c(-c2nnc(-c3ccc(O)cc3O)s2)c1	40.5	63.3	1.56		
Oc1ccc(-c2nnc(-c3cc(Cl)cc(Cl)c3)s2)c(O)c1	> 11.1	> 500	45.3		
O=[N+]([O-])c1cccc(-c2nnc(-c3ccc(O)cc3O)s2)c1	47.9	32.1	0.67		
Oc1ccc(-c2nnc(-c3ccc(O)c(O)c3)s2)c(O)c1	11.4	2.16	0.19		
Oc1ccc(-c2nnc(-c3ccccc3Cl)s2)c(O)c1	127	196	1.55		
Cc1cc(-c2nnc(-c3ccc(O)cc3O)s2)ccc1[N+](=O)[O-]	7.1	148	20.9		
COc1cccc(-c2nnc(-c3ccc(O)cc3O)s2)c1	25.5	27.3	1.87		
COc1cc(-c2nnc(-c3ccc(O)cc3O)s2)ccc1O	5.9	112	19.2		
Nc1cccc(-c2nnc(-c3ccc(O)cc3O)s2)c1	48.7	84.3	1.73		
COc1ccc(-c2nnc(-c3ccc(O)cc3O)s2)cc1OC	> 25.9	> 500	19.3		
Oc1ccc(-c2nnc(-c3ccccc3Br)s2)c(O)c1	4.8	0.29	0.06		
CN(C)C(=O)Oc1cccc([N+](C)(C)C)c1 [NEOSTIGMINE BROMIDE]	1.4	0.07	0.05		
O=[N+]([O-])c1ccccc1-c1nnc(-c2ccc(O)cc2O)s1	27	57.3	2.12		
COc1ccccc1-c1nnc(-c2ccc(O)cc2O)s1	7.9	212	26.7		
Oc1ccc(-c2nnc(-c3cc(Cl)ccc3Cl)s2)c(O)c1	0.17	19.1	112		
COc1ccc(-c2nnc(-c3ccc(O)cc3O)s2)cc1	44.2	96.3	2.18		
Cc1cccc(-c2nnc(-c3ccc(O)cc3O)s2)c1	106	17	0.16		Active
COc1cc(-c2nnc(-c3ccc(O)cc3O)s2)cc(OC)c1OC	1150	196	0.17		
Oc1ccc(-c2nnc(-c3ccc(Cl)cc3Cl)s2)c(O)c1	> 3.9	> 500	128		
Oc1ccc(-c2nnc(-c3ccc(O)cc3O)s2)c(O)c1	14.2	26.7	1.89		
